# Active and inactive are the calls of the source. The rule behind the calls is not given here.
# Key:
# Assay type in all cases: functional
# Pseudomonas aeruginosa [1] = test: Antibacterial activity against gentamicin-resistant Pseudomonas aeruginosa isolate CAN-ICU 62308 after 18 hrs by microtiter dilution assay; details: isolate CAN-ICU 62308, 18 h
# In short: (§1)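 Broth microdilution following CLSI guidelines. An overnight culture was adjusted to 0.5 McFarland in saline, then diluted 1:50 in Mueller-Hinton broth. This inoculum was added in equal volume to 2-fold serial dilutions of agent in MHB and incubated 18 h at 37 °C. MIC was the lowest concentration with no visible growth.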
# Pseudomonas aeruginosa [2] = test: Antibacterial activity against gentamicin/tobramycin-resistant Pseudomonas aeruginosa isolate CANWARD-2011 96846 after 18 hrs by microtiter dilution assay; details: isolate CANWARD-2011 96846, 18 h; in short: as §1
# [3] = test system: Stenotrophomonas maltophilia; test: Antibacterial activity against Stenotrophomonas maltophilia isolate CAN-ICU 62584 after 18 hrs by microtiter dilution assay; details: isolate CAN-ICU 62584, 18 h
# In short: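 Broth microdilution per CLSI. Overnight culture adjusted to 0.5 McFarland in saline, diluted 1:50 in Mueller-Hinton broth, and added to an equal volume of 2-fold serial compound dilutions in MHB. Incubated 18 h at 37 °C. MIC taken as the lowest concentration with no visible growth.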
# Pseudomonas aeruginosa [4] = test: Antibacterial activity against multidrug/extremely drug-resistant/colistin-resistant Pseudomonas aeruginosa isolate 101243 after 18 hrs by microtiter dilution assay; details: isolate 101243, 18 h; in short: as §1
# Pseudomonas aeruginosa [5] = test: Synergistic antibacterial activity against Pseudomonas aeruginosa PAO1 after 18 hrs in presence of amikacin by checkerboard assay; details: PAO1, 18 h
# In short: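 Checkerboard in MHB: antibiotic diluted along one axis and adjuvant along the other (10 × 7 matrix). Inoculum was a 1:50 dilution in MHB of a 0.5 McFarland saline suspension; incubated 18 h at 37 °C. Each FIC = concentration in the no-growth well divided by the MIC alone; FIC index = sum of both FICs. ≤0.5 synergy, 0.5–4 no interaction, ≥4 antagonism.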
# Pseudomonas aeruginosa [6] = test: Potentiation of moxifloxacin-induced antibacterial activity against Pseudomonas aeruginosa PAO1 at 4 ug/ml after 18 hrs by checkerboard assay
# In short: (§2)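 Checkerboard in Mueller-Hinton broth: antibiotic serially diluted along one axis and adjuvant along the other (10 × 7 matrix). Inoculum from a 0.5 McFarland saline suspension diluted 1:50 in MHB; 18 h at 37 °C, then plate read. MIC is the lowest concentration with no growth. FIC of each agent is its concentration in a no-growth well divided by its MIC alone; FIC index is the sum of both. FIC index ≤0.5 counts as synergy.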
# Pseudomonas aeruginosa [7] = test: Potentiation of minocycline-induced antibacterial activity against multidrug/extremely drug-resistant/colistin-susceptible Pseudomonas aeruginosa isolate 100036 at 4 ug/ml after 18 hrs by checkerboard assay; in short: as §2
# Pseudomonas aeruginosa [8] = test: Potentiation of rifampicin-induced antibacterial activity against multidrug/extremely drug-resistant/colistin-susceptible Pseudomonas aeruginosa isolate P259-96918 assessed as fold reduction in rifampicin MIC at 4 ug/ml after 18 hrs by checkerboard assay relative to control
# In short: (§3)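 Checkerboard in Mueller-Hinton broth, 10 × 7 matrix, with the adjuvant held at 4 µg/mL. Inoculum from a 0.5 McFarland suspension diluted 1:50; 18 h at 37 °C. Antibiotic MIC (lowest concentration with no growth) with adjuvant is compared with the antibiotic MIC alone, giving a fold reduction.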
# Pseudomonas aeruginosa [9] = test: Potentiation of rifampicin-induced antibacterial activity against multidrug/extremely drug-resistant/colistin-susceptible Pseudomonas aeruginosa isolate P262-101856 assessed as fold reduction in rifampicin MIC at 4 ug/ml after 18 hrs by checkerboard assay relative to control; in short: as §3
# Acinetobacter baumannii [10] = test: Antibacterial activity against multidrug-resistant Acinetobacter baumannii AB031 after 18 hrs by microtiter dilution assay; details: AB031, 18 h; in short: as §1
# Enterobacter cloacae = test: Antibacterial activity against multidrug-resistant Enterobacter cloacae 117029 after 18 hrs by microtiter dilution assay; details: Enterobacter cloacae, 117029, 18 h; in short: as §1
# Klebsiella pneumoniae = test: Antibacterial activity against multidrug-resistant Klebsiella pneumoniae 116381 after 18 hrs by microtiter dilution assay; details: Klebsiella pneumoniae, 116381, 18 h; in short: as §1
# Acinetobacter baumannii [11] = test: Synergistic antibacterial activity against multidrug-resistant Acinetobacter baumannii 110193 after 18 hrs in presence of minocycline by checkerboard assay; details: Acinetobacter baumannii, 110193, 18 h
# In short: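 Checkerboard in MHB with a 10 × 7 matrix: antibiotic serially diluted along one axis, adjuvant along the other. Inoculum was a 1:50 dilution of a 0.5 McFarland suspension, incubated 18 h at 37 °C and read on a plate reader. Each FIC is the concentration in a no-growth well divided by the MIC alone; FIC index is their sum, with ≤0.5 taken as synergy.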
# Acinetobacter baumannii [12] = test: Potentiation of minocycline-induced antibacterial activity against multidrug-resistant Acinetobacter baumannii AB027 at 4 ug/ml after 18 hrs by checkerboard assay; in short: as §2
# Acinetobacter baumannii [13] = test: Potentiation of rifampicin-induced antibacterial activity against multidrug-resistant Acinetobacter baumannii AB031 at 4 ug/ml after 18 hrs by checkerboard assay; in short: as §2
# Pseudomonas aeruginosa [14] = test: Bactericidal activity against Pseudomonas aeruginosa PAO1 at 0.125 times antibacterial MIC after 6 hrs
# Pseudomonas aeruginosa [15] = test: Potentiation of minocycline-induced antibacterial activity against Pseudomonas aeruginosa PAO1 after 25 serial passages at 0.125 times MIC by microtiter dilution assay
# In short: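 Sequential passaging of wild-type PAO1 with single drugs or drug combinations. MIC was tested in MHB for 18 h. Cells from the well at half the MIC were adjusted to 0.5 McFarland in saline, diluted 1:50 in fresh MHB and used for the next MIC test. This was repeated for 25 passages, and the fold change in MIC was plotted against passage number.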
# Pseudomonas aeruginosa [16] = test: Potentiation of minocycline-induced antibacterial activity against multidrug/extremely drug-resistant/colistin-susceptible Pseudomonas aeruginosa isolate P262-101856 infected in Galleria mellonella assessed as mortality at 12.5 to 37.5 mg/kg after 24 hrs relative to control
# In short: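 Galleria mellonella larvae (~250 mg, used within 7 days), 15 per group, injected with 10 µL XDR P. aeruginosa P262 suspension (1.0×10^3 CFU/mL in PBS). At 2 h, a single 10 µL injection of combination at 12.5 + 12.5, 25 + 25 or 37.5 + 37.5 mg/kg; PBS vehicle control. Kept at 37 °C and survival scored over 24 h.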
# Pseudomonas aeruginosa [17] = test: Potentiation of minocycline-induced antibacterial activity against multidrug/extremely drug-resistant/colistin-susceptible Pseudomonas aeruginosa isolate P262-101856 infected in Galleria mellonella assessed as host survival at 75 mg/kg after 24 hrs relative to control; details: isolate P262-101856, 24 h
# In short: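 Galleria mellonella larvae (about 250 mg, used within 7 days; 15 per group) were injected with 10 µL of XDR P. aeruginosa P262 at 1.0×10^3 CFU/mL. At 2 h they received a single 10 µL injection: monotherapy at 75 mg/kg, or combinations at 12.5+12.5 to 75+75 mg/kg. PBS vehicle served as control. Survival was scored over 24 h at 37 °C.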
structure (smiles),measurement,setting,value
Cl.Cl.Cl.Cl.Cl.Cl.Cl.NCCCC[C@H](N)C(=O)N(CCCCCCCCCCCCO[C@@H]1[C@@H](O[C@H]2O[C@H](CO)[C@@H](O)[C@H](N)[C@H]2O)[C@H](N)C[C@H](N)[C@H]1O[C@H]1O[C@H](CN)[C@@H](O)C[C@H]1N)Cc1c2ccccc2c(Cl)c2ccccc12,MIC,Pseudomonas aeruginosa [1],16 µg/mL
same,MIC,Pseudomonas aeruginosa [2],32 µg/mL
same,MIC,[3],> 128 µg/mL
same,MIC,Pseudomonas aeruginosa [4],16 µg/mL
same,MIC,Pseudomonas aeruginosa [5],2 µg/mL
same,fractional inhibitory concentration index (FICI),Pseudomonas aeruginosa [6],0.313
same,fractional inhibitory concentration index (FICI),Pseudomonas aeruginosa [7],0.094
same,fold change (FC),Pseudomonas aeruginosa [8],256
same,fold change (FC),Pseudomonas aeruginosa [9],64
same,MIC,Acinetobacter baumannii [10],16 to 32 µg/mL
same,MIC,Enterobacter cloacae,256 µg/mL
same,MIC,Klebsiella pneumoniae,256 µg/mL
same,MIC,Acinetobacter baumannii [11],2 µg/mL
same,fractional inhibitory concentration index (FICI),Acinetobacter baumannii [12],0.258
same,fractional inhibitory concentration index (FICI),Acinetobacter baumannii [13],0.09
same,Activity,Pseudomonas aeruginosa [14],inactive
same,Activity,Pseudomonas aeruginosa [15],Active
same,mortality,Pseudomonas aeruginosa [16],100%
same,survival at 75 mg/kg,Pseudomonas aeruginosa [17],77%
